# Only some compounds are listed: those with a hit (about 3% of all), similar ones and a draw of the others.
# B2AR ag = human beta-2 adrenergic receptor agonism by FAP; Am2.2-beta2AR cells, FAP receptor internalization, flow cytometry; response, % (test concentration not listed); 0.43% of 340,000 active; AID 504454;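 active means response above a set limit, near 3 SD of response in nonfluorescent compounds, cut at about 42% in these data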
# MC4R antagonist = blocks human MC4R cAMP signaling; AID 540295; P32245; 0.48% of 360,000 active; MC4R-expressing cells, MTII-stimulated cAMP, LANCE TR-FRET; inhibition, % at 6.5 µM;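 active means inhibition above its plate's cutoff, the mean of tested wells on that plate plus 3 SD, cut at about 29% in these data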;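 further: 0% = Melanotan II alone and 100% = Melanotan II plus saturating MCL0020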
# Target sequence (P32245 whole entry, looked up): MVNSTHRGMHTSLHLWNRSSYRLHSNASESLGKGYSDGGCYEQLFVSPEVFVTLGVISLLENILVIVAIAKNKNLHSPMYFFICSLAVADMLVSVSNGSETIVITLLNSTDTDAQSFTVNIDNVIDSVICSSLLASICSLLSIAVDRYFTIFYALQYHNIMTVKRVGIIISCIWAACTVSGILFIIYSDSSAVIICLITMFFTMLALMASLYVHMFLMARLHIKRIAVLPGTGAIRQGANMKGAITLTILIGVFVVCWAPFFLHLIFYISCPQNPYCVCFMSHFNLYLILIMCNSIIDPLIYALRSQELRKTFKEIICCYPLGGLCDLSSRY
#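 Assay system: U2OS cells stably expressing human melanocortin 4 receptor (MC4R) / Dosing: 6.5 µM / Timing: compound 30 min, challenge 1 h, detection 1 h / Measured by: Eu-cAMP/anti-cAMP TR-FRET, emission 671 nm / Replicates: singlicate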
# MC4R ag barr = agonists of human melanocortin 4 receptor (MC4R) beta-arrestin; activation, % at 8.9 µM; P32245; 0.98% of 360,000 active; U2OS MC4R beta-arrestin complementation, luminescence; percent of melanotan II response, DMSO zero;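 active means activation above a per-plate cutoff, the mean activation of sample wells on that plate plus 3 SD, cut at about 8% in these data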
# ABHD5 PLIN5 PPI = inhibitors of human ABHD5-perilipin-5 interaction; Split G. princeps luciferase complementation, luminescence, 4 h; inhibition, % at 4 µM; 0.78% of 360,000 active;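 active means inhibition above the mean inhibition across every tested compound plus 3 SD, cut at about 22% in these data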;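 further: 0% = DMSO only wells and the 100% control is not disclosed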
# PfG6PD inh = PfG6PD (Plasmodium falciparum) enzyme inhibition. PfGluPho enzyme, NADPH resazurin-diaphorase fluorescence. inhibition, % at 20 µM. 0.78% of 350,000 active;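 active means inhibition reaching at least a set limit at 20 µM in the primary screen, cut at about 59% in these data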;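 further: 0% = DMSO wells with substrate and 100% = DMSO wells lacking glucose-6-phosphate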
# ABHD5-PLIN5 conf = ABHD5-PLIN5 interaction inhibition, confirmed; shares compounds with ABHD5 PLIN5 PPI; 67% of 2,200 active; biochemical ABHD5-PLIN5 interaction, luminescence; inhibition, % at 4 µM; AID 651612; in the data active means inhibition above about 23%;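 further: 0% = DMSO vehicle wells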
# HNF4 counter = active in HNF4 split-luciferase counter-screen for ABHD5-PLIN5 inhibitors; shares compounds with ABHD5 PLIN5 PPI; HNF4 dimerization, luminescence, biochemical; inhibition, % at 4 µM; 77% of 2,200 active;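 active means mean inhibition across replicate wells exceeding the computed hit threshold, cut at about 13% in these data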;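 further: light from luciferase halves that rejoin when HNF4 fusion proteins dimerize; 0% = DMSO only wells and the 100% control is not given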
# Numbers without * were called inactive; / = no result shown.
SMILES,B2AR ag,MC4R antagonist,MC4R ag barr,ABHD5 PLIN5 PPI,PfG6PD inh,ABHD5-PLIN5 conf,HNF4 counter
CC(C)(C)NC(=O)C(c1ccc(C#N)cc1)n1c(=O)c(-c2ccco2)nc2ccccc21 (configuration not stated),/,/,/,75*,/,77*,26*
COc1ccc(-c2cc(C)no2)cc1S(=O)(=O)NCCc1ccco1,0,-3,-4,1,4,/,/
CCOc1ccc(C2OCCC(C)O2)cc1OC (configuration not stated),1,2,-1,8,-10,/,/
CC1(S(=O)(=O)O)CC(=O)c2ccccc2C1=O (configuration not stated),13,-4,1,29*,-4,42*,56*
CC(=O)CC1(O)C(=O)Nc2ccccc21 (configuration not stated),1,8,-1,-2,-6,/,/
O=C(O)c1cccc(S(=O)(=O)Nc2ccc([N+](=O)[O-])cc2O)c1,-1,-3,0,6,-25,/,/
COc1cc(NC(=O)C2CC2)c(OC)cc1NC(=O)CCC(=O)NC1CCN(Cc2ccccc2)CC1,-10,9,-1,9,-8,/,/
Cc1ccccc1OCC(=O)NNC(=O)c1ccoc1C,-6,-1,0,4,7,/,/
Cc1nc(SCc2nc3c(C)cccc3[nH]2)c2oc3ccccc3c2n1,-6,-12,3,-4,3,/,/
COc1ccc(CNC(=O)CSCc2cccc(Cl)c2)cc1,-3,0,2,68*,-1,-2,0
Cn1c(=O)[nH]c(=O)c2c1nc(Br)n2Cc1ccccc1Cl,-2,23,0,-5,-1,/,/
COc1ccc(NC(=S)N(CCCN2CCCC2)Cc2cccn2Cc2ccc(Cl)cc2)cc1Cl,25,17,2,31*,22,13,-10
COc1cc(/C=C/c2cccc[n+]2C)ccc1OCC(=O)Nc1ccccc1C,4,3,-2,3,-1,/,/
COc1ccc(/C(O)=C2\C(=O)C(=O)N(Cc3ccco3)C2c2cc(OC)ccc2OC)cc1 (configuration not stated),3,14,-1,29*,-20,4,2
COc1cccc(C(N)c2nc(-c3csc4ccccc34)cs2)c1 (configuration not stated),/,-4,1,-1,/,/,/
Cc1ccc2c(c1)C(=O)C(=O)N2Cc1ccc(Cl)cc1,13,-19,-1,33*,10,37*,52*
COc1ccc(C=C2CS(=O)(=O)CC(=Cc3ccc(OC)cc3)C2=O)cc1,/,24,-3,94*,35,103*,105*
COC(=O)c1cc(=O)n(-c2ccccc2)c(=Nc2ccccc2)s1,18,11,3,38*,10,57*,39*
CCNC(=S)Nc1ccc2cn[nH]c2c1,-6,2,1,-4,-8,/,/
O=C(O)c1cccnc1SCC(=O)C12CC3CC(CC(C3)C1)C2,2,11,-1,-2,-19,/,/
COc1ccccc1CC(=O)N1CCN(C(=O)c2ccco2)CC1,4,2,-4,-8,1,/,/
O=C(O)CN1C(=O)C(=O)N(Cc2ccc(Cl)cc2Cl)C1=O,-3,4,-1,2,-7,/,/
CCOc1ccc(C(=O)NC2C(=O)N3C(C(=O)O)=C(COC(C)=O)CSC23)cc1OCC (configuration not stated),5,12,-3,32*,6,11,29*
NC(=O)C1=C(c2ccccc2)c2ccccc2C1=O,14,-11,-1,74*,42,93*,94*
CC(C)(CC(=O)O)CC(=O)O,-6,-2,-1,17,-7,/,/

# Screens (PubChem BioAssay)
